Measurements reported in ChEMBL document CHEMBL1156126, “Synthesis of some new pyrazolo[3,4-d]pyrimidine derivatives of expected anticancer and radioprotective activity” (Eur J Med Chem, 2010).
Values after ≈ are worked out from the molar mass of the structure shown.

Tests used:
[1] = Antitumor activity against mouse EAC assessed as non viable cells at 100 ug/ml after 2 hrs by trypan blue exclusion assay; assay type: functional, Ehrlich
Method in brief: (§1)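 EAC cells aspirated from ascitic fluid of preinoculated mice (line maintained by weekly i.p. transplantation), suspended in saline at 2.5×10⁶/ml. Compounds dissolved in DMSO:saline 0.7:0.3 at 1, 0.75, 0.5, 0.25 mg/ml stocks; 0.1 ml added to 0.8 ml saline plus 0.1 ml cells. Incubation 37 °C, 2 h; non-viable cells counted by trypan blue exclusion. IC50 taken from survival-versus-concentration curve.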

[2] = Antitumor activity against mouse EAC assessed as non viable cells at 50 ug/ml after 2 hrs by trypan blue exclusion assay; assay type: functional, Ehrlich; method in brief: as §1
[3] = Antitumor activity against mouse EAC assessed as non viable cells at 25 ug/ml after 2 hrs by trypan blue exclusion assay; assay type: functional, Ehrlich; method in brief: as §1
[4] = Antitumor activity against mouse EAC after 2 hrs by trypan blue exclusion assay; assay type: functional, cell-based; details: Ehrlich; method in brief: as §1
[5] = Antitumor activity against mouse EAC assessed as non viable cells at 75 ug/ml after 2 hrs by trypan blue exclusion assay; assay type: functional, Ehrlich; method in brief: as §1
[6] = test system: Mus musculus; test: Radioprotective activity in 6Gy gamma irradiated Swiss albino mouse assessed as reduction in gamma irradiation-induced lipid peroxidation at 150 mg/kg, ip administered as 3 doses in alternative days up to 7 days pretreated 30 mins before gamma-irradiation relative to control; assay type: functional; parameters: scale not given: the % may be the effect or the level left; details: route intraperitoneal
[7] = test system: Mus musculus; test: Radioprotective activity in 6Gy gamma irradiated Swiss albino mouse assessed as increase in blood glutathione content at 150 mg/kg, ip administered as 3 doses in alternative days up to 7 days relative to control; details: route intraperitoneal
[8] = test system: Mus musculus; test: Radioprotective activity in 6 Gy gamma irradiated Swiss albino mouse assessed as change in gamma irradiation-induced blood superoxide dismutase activity at 150 mg/kg, ip administered as 3 doses in alternative days up to 7 days pretreated 30 mins before gamma-irradiation relative to control; assay type: functional; details: route intraperitoneal
[9] = test system: Mus musculus; test: Radioprotective activity in 6Gy gamma irradiated Swiss albino mouse assessed as reduction in lipid peroxidation at 150 mg/kg, ip administered as 3 doses in alternative days up to 7 days relative to control; assay type: functional; parameters: scale not given: the % may be the effect or the level left; details: route intraperitoneal
[10] = test system: Mus musculus; test: Radioprotective activity in 6Gy gamma irradiated Swiss albino mouse assessed as reduction in gamma irradiation-inhibited blood glutathione content at 150 mg/kg, ip administered as 3 doses in alternative days up to 7 days pretreated 30 mins before gamma-irradiation relative to control; assay type: functional; parameters: scale not given: the % may be the effect or the level left; details: route intraperitoneal
[11] = test system: Mus musculus; test: Radioprotective activity in 6Gy gamma irradiated Swiss albino mouse assessed as survival at 150 mg/kg, ip administered as 3 doses in alternative days up to 7 days relative to control; assay type: functional; details: route intraperitoneal
Method in brief: (§2)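 Female Swiss albino mice (25–30 g), 10 per group. Test agent was suspended in carboxymethylcellulose and given ip every other day, 3 injections over 7 days, each 30 min before whole-body gamma irradiation (Cs-137, 6 Gy, 0.86 Gy/min). Groups were untreated, CMC, radiation-only and drug-only. Survival is the percentage of animals alive 7 days after the radiation dose.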

[12] = test system: Mus musculus; test: Radioprotective activity in 6Gy gamma irradiated Swiss albino mouse assessed as […] at 150 mg/kg, ip administered as 3 doses in alternative days up to 7 days pretreated 30 mins before gamma-irradiation relative to control; assay type: functional; details: route intraperitoneal; method in brief: as §2
[13] = test system: Mus musculus; test: Radioprotective activity in 6 Gy gamma irradiated Swiss albino mouse assessed as change blood superoxide dismutase activity at 150 mg/kg, ip administered as 3 doses in alternative days up to 7 days relative to control; assay type: functional; details: route intraperitoneal

Compound	Activity [1] [%]	Activity [2] [%]	Activity [3] [%]	IC50 [4] [µg/mL]	Activity [5] [%]	Activity [6] [%]	Activity [7] [%]	Activity [8] [%]	Activity [9] [%]	Activity [10] [%]	Activity [11] [%]	Activity [12] [%]	Activity [13] [%]
Nn1c(=O)[nH]c2c(cnn2-c2ccccc2)c1=O	50	20	10	100 (≈ 411 µM)	30	–	–	–	–	–	–	–	–
O=c1c2cnn(-c3ccccc3)c2ncn1Cc1ccccc1	80	10	10	90 (≈ 298 µM)	20	–	–	–	–	–	–	–	–
Nn1cnc2c(cnn2-c2ccccc2)c1=S	10	10	10	> 100	10	-6.19	4.95	-9.3	5.33	9.63	100	100	-2.04
O=c1c2cnn(-c3ccccc3)c2nc2ocnn12	0	0	10	> 100	0	–	–	–	–	–	–	–	–
O=c1c2cnn(-c3ccccc3)c2nc2[nH]c3ccccc3n12	0	0	10	> 100	0	–	–	–	–	–	–	–	–
S=c1nc2c3cnn(-c4ccccc4)c3ncn2[nH]1	30	10	10	> 100	10	–	–	–	–	–	–	–	–
O=C1/C(=C/c2ccccc2)N=C(c2ccccc2)N1n1cnc2c(cnn2-c2ccccc2)c1=O	0	0	10	> 100	0	–	–	–	–	–	–	–	–
O=c1oc2nc3c(cnn3-c3ccccc3)c(=O)n2c2ccccc12	30	10	10	> 100	30	–	–	–	–	–	–	–	–
CSC(=NS(=O)(=O)c1ccc(Nc2nn3c(=O)c4cnn(-c5ccccc5)c4nc3o2)cc1)SC	20	10	10	> 100	10	–	–	–	–	–	–	–	–
COc1cccc2c1C(=O)c1c(O)c3c(c(O)c1C2=O)C[C@@](O)(C(=O)CO)C[C@@H]3O[C@H]1C[C@H](N)[C@H](O)[C@H](C)O1 [DOXORUBICIN]	100	55	20	52 (≈ 95.7 µM)	75	–	–	–	–	–	–	–	–
